# pKi: −log10 of the molar value.
# Experiments:
# [1] = target: Cholesterol 24-hydroxylase (Homo sapiens, UniProt Q9Y6A2); experiment: Binding affinity to truncated d(2-50) 4His-tagged human CYP46A1 expressed in Escherichia coli DH5alpha as cholesterol-24 hydroxylation using cholesterol as substrate incubated for 30 mins in presence of NADPH cytochrome P450 oxidoreductase by gas chromatography-mass spectrometry
# [2] = Drug uptake in iv dosed mouse pancreas assessed as per gram of wet tissue measured after 5 to 60 mins; assay type: ADME, organism-based; settings: read-out: Drug uptake
# Summary of the method: (§1)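 Ex vivo whole-body biodistribution in mice after intravenous radioligand injection. Tissues collected at 5, 15, 30 and 60 min; radioactivity expressed as %ID/g, mean ± SD, n = 4 per time point.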
# [3] = Drug uptake in iv dosed mouse small intestine assessed as per gram of wet tissue measured after 5 to 60 mins; assay type: ADME, organism-based; settings: read-out: Drug uptake
# Summary of the method: as §1
# [4] = Stability in saline containing 5% ethanol assessed as compound radiolysis after 90 mins post formulation; assay type: physicochemical; settings: buffer, 1.5 h
# Summary of the method: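 Radiotracer formulated in saline containing 5% ethanol and held for 90 min after formulation, then checked for radiolysis.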
# [5] = Drug uptake in iv dosed mouse lung assessed as per gram of wet tissue measured after 5 to 60 mins; assay type: ADME, organism-based; settings: read-out: Drug uptake
# Summary of the method: as §1
# [6] = Drug uptake in dosed iv mouse liver assessed as per gram of wet tissue measured after 5 to 60 mins; assay type: ADME, organism-based; settings: read-out: Drug uptake
# Summary of the method: as §1
# [7] = Drug uptake in iv dosed mouse kidney assessed as per gram of wet tissue measured after 5 to 60 mins; assay type: ADME, organism-based; settings: read-out: Drug uptake
# Summary of the method: as §1
# [8] = Tmax in iv dosed mouse small intestine; assay type: ADME, organism-based
# Summary of the method: as §1
# [9] = Drug uptake in iv dosed mouse brain after 5 to 60 mins; assay type: ADME, organism-based; settings: in vivo
# Summary of the method: as §1
# [10] = Drug uptake in CD1 mouse brain assessed as standard uptake value after 0.5 mins; assay type: ADME, tissue-based; settings: in vivo
# Summary of the method: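 Dynamic PET acquisition in CD-1 mice over 60 min after radioligand injection; brain time–activity curves expressed as standard uptake value. Blocking arm pretreated with 2-phenylcyclopropan-1-amine (3 mg/kg); uptake compared by area under the curve.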
# [11] = Lipophilicity, logD of compound in n-octanol and phosphate buffered saline by shake flask method; assay type: physicochemical
# Summary of the method: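 Shake-flask partition of the 11C-labeled compound between n-octanol and phosphate buffered saline; logD calculated from the distribution of radioactivity between phases.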
# Cholesterol 24-hydroxylase, sequence (Q9Y6A2 whole entry, the tested form may be a part): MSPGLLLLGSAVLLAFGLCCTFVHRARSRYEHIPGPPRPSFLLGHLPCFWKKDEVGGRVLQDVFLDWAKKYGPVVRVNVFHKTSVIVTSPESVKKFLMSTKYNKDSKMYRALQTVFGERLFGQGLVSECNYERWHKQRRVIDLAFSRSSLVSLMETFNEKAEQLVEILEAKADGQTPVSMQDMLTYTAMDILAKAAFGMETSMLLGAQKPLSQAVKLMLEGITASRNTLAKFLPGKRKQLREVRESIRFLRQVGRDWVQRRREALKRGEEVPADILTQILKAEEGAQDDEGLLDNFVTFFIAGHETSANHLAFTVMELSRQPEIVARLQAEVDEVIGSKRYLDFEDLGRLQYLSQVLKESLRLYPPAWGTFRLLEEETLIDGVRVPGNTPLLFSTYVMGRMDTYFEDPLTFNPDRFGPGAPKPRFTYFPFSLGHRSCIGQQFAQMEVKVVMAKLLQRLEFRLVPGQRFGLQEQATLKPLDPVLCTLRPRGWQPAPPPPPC
pKi [1],tissue uptake [2],tissue uptake [3],Stability [4],tissue uptake [5],tissue uptake [6],tissue uptake [7],Tmax [8],Drug uptake [9],SUV [10],logD [11],SMILES
5.14,–,–,–,–,–,–,–,–,–,–,O=C(NCc1ccccc1)N1CCN(c2cncnc2-c2ccccc2)CC1
–,> 10 %ID/g,> 10 %ID/g,Stable,> 10 %ID/g,> 10 %ID/g,> 10 %ID/g,30 min,Active,0.42,3.05,O=[11C](NCc1ccccc1)N1CCN(c2cncnc2-c2ccccc2)CC1
